Source: the EternaBench riboswitch data

Test system: MS2 coat protein
Test: apparent Kd, MS2 coat protein; higher = weaker binding; RNA-MaP array
Summary of the method: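 RNA designs were transcribed from sequenced DNA templates on an Illumina sequencing chip and then incubated at room temperature with fluorescently labeled MS2 coat protein at 1.5 nM to 3 μM, with or without input ligand, in Tris-HCl pH 7.5 buffer containing KCl, MgCl2, BSA, DTT, tRNA and Tween20. Incubation lasted 0.8–1.5 h at the lowest protein concentrations and 10–20 min at the highest. Apparent Kd is the median of binding-curve fits made for each cluster. Designs measured on fewer than 10 clusters were excluded.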

[1] = ligand present: flavin mononucleotide, designed as: OFF switch for flavin mononucleotide
[2] = designed as: ON switch for flavin mononucleotide, no ligand
[3] = ligand present: flavin mononucleotide, designed as: ON switch for flavin mononucleotide
[4] = designed as: OFF switch for flavin mononucleotide, no ligand

Sequence | apparent Kd [1] [nM] | apparent Kd [4] [nM] | further results
CUCUCGCAAGGAUAUACACAGUGGAAUAUCAUAAGGUGAACACAUGAGGAUCACCCAUGUAGAAGGUGCAUAAG | 38.5 | – | –
UAACUCAAGUAACAGGAUAUGAGUGCGGAUACAUGAGGAUCACCCAUGUUGACGAUAACCGGACAACAGAAGGGUACCUAACUUGG | – | – | apparent Kd [2]: 33.5 nM; apparent Kd [3]: 22.2 nM
CGAAACAUGAGGAUCACCCAUGUGUAGAUCCUGCAAGCAUAUAGAAGGUCGUCACUCCGUCACGCGAAGGAUAUAUUAAGUGCC | 168 | 210 | –
GGAAAGUCUGAGAAGGGAUGAAGACAUGAGGAUCACCCAUGUGAAGGCCACUGGCUCCACAAGUAUCAGGAUAUCAGCAUAGCG | – | – | apparent Kd [2]: 36.3 nM; apparent Kd [3]: 20.6 nM
AAUGGGUGAGAUCGUUUCAACAUGAGGAUCACCCAUGUUGACAGAAGGAGGUCUAAAUAGCUACCCUAGGAUAUGUCCAUGCGA | 31.9 | 19.9 | –
GGACGGUGGUGAGGAUAUUGUCACAUGAGGAUCACCCAUGUCGUCUGGGAGCGGACUCCUCGGUCCAAGAAGGCACGACCAGCC | 431 | 246 | –
GGCGUCCAAUUGCAGGAUAUCGGCCGAACAACAUGAGGAUCACCCAUGUCUUGCCACAAUCAUGCCGAGAAGGGCAGAAGAACGUG | – | – | apparent Kd [2]: 21 nM; apparent Kd [3]: 10.1 nM
CUGAAAGUAGAGGAUAUGUGAAUAGCAGCGAUGACAGAAGGCUACACAUGAGGAUCACCCAUGUAAUCCCGUGC | 28.1 | 20.4 | –
CCCUCCAGAACGGCCGCCACUAAAGGGUUGUGUGCGACUCCGGAACAUGAGGAUCACCCAUGUCUUAGGACCGGGUUCCCUUCUA | – | – | apparent Kd (designed as: ON switch for tryptophan, no ligand): 62 nM; apparent Kd (ligand present: tryptophan, designed as: ON switch for tryptophan): 56.5 nM
GGGAGAAAUGGAGGAUAUAUUAAAGCACAGCUGACAUGAGGAUCACCCAUGUGAAUUAAAGAUGCAUAGAAGGCCAAACUACAA | – | – | apparent Kd [2]: 17.3 nM; apparent Kd [3]: 11.8 nM
GACAUGAGGAUCACCCAUGUGAAGCAUGGUGGGCGCUCGUCCUAGGAUAUCUGCAAGUAGCUAGGAGAGAAGGAGGUAGCCAAA | 57.6 | 76.3 | –
GCGACAUGAGGAUCACCCAUGUGCCUCGUGUUAUUCUCUUUAAGAAGGAACGGGUAGCUCUAUUGUUAGGAUAUUAAUGGAAUU | 724 | 689 | –
UGCAGGCGAACAGGAUAUCACACAUGAGGAUCACCCAUGUAAACUACUUAAGAAAGGGAGCCUCGUGAGAAGGGUUUCUUUGGG | 60.1 | 74.6 | –
UGCAGAGAUUGAGGAUAUGUAGUCGAACAUGAGGAUCACCCAUGUUUGGUCCUUCUACACACGGCACAGAAGGCAAGAAAGAGC | 24.3 | 15.1 | –
CAUUUACAUGAGGAUCACCCAUGUUAUUCUACCCAAGGAUAUCGGGAAAGUAGAACAAGUCGAGAAGGUGGUGCGC | – | – | apparent Kd [2]: 29.5 nM; apparent Kd [3]: 25.6 nM
GGAAUGUGAGGAUAUAGGUGACCAAUACAAAACACAAAGAUCUAGAAGGCACAUGAGGAUCACCCAUGUAUACG | 17.9 | 19.9 | –
CUGUUUGUUUGGGUCUGUCAAAAGAACGAUACCAGCCGCAUUAUGGGCCCUUGGCAGCGUAGGACAUGAGGAUCACCCAUGUACG | – | – | apparent Kd (designed as: OFF switch for theophylline, no ligand): 18.7 nM; apparent Kd (ligand present: theophylline, designed as: OFF switch for theophylline): 35.2 nM
GUCGGCUCAGUGUAGGAUAUGUCAAAGGUCACAUGAGGAUCACCCAUGUCUCGACGCAAAUUAGGACAGAAGGACAGCCAAAGCAU | – | – | apparent Kd [2]: 7.57 nM; apparent Kd [3]: 4.97 nM
CAAUAUUUCCAGAAGGGCAAGCUAACACCAACUGCAGGAUAUGGUUUCAUACAACAUGAGGAUCACCCAUGUGGCACAGGUUCC | – | – | apparent Kd [2]: 18.6 nM; apparent Kd [3]: 17.2 nM
AUAUGUUGAGGAUAUACAUGAGGAUCACCCAUGUAAUAUGAACGGAAUGAUUUAAGGAGUAGAAGGCAACACCA | 24.4 | 12.8 | –
CUCAGGCUGCGAGGAUAUCCGUCGAAUCAAACAGGAGAAGGCGCAUACAUGAGGAUCACCCAUGUGCUGACUUGUCCGUGAAUC | 6.37 | 5.46 | –
AUACCAUCCCAAGGAUAUGUUACCUAGACAUGAGGAUCACCCAUGUGAGAUUAGAGCUGUCGCGUACAGAAGGUGGUGAUGACA | 28.1 | 25.3 | –
UUGGUCCACAGACAUGAGGAUCACCCAUGUAGUAGUUGAAUGAGAAGGGCACUGGCUUGUCAGGUGCAGGAUAUCAGUCUAUGU | 106 | 118 | –
UCGGUAUAUACAGGAUAUGGUCAAUACAUGAGGAUCACCCAUGUUAGAGCGGCAAAUAGGAUCUUCCAGAAGGGUACUUGCUUA | 11.5 | 14.8 | –
AUAGCAUGAGUAGGAUAUUUUGAGCGUUGUGCAAAAGAAGGACUGACCGUGAUUAUAAUAUACAUGAGGAUCACCCAUGUUACA | 8.03 | 9.42 | –
GGGCAACAUGAGGAUCACCCAUGUCGUCAUGGGUUCAAUCGGAGAAGGAACGGAGUGAUAUCCAGUUAGGAUAUCCGCUACACU | 44 | 44.6 | –
UAGGUGCUCUAAGGAUAUUAUACAUGAGGAUCACCCAUGUGGCGACCAAGGGUAGAAGAGGAACUUAAGAAGGUAGAUGUAUAG | 34 | 43.2 | –
